# Env fusion inh = blocks HIV Env-driven cell-cell fusion. 1.1% of 360,000 active. HeLa-JRFL Env/CEM21 cell fusion, luciferase. inhibition, % at 12.3 µM;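 active = mean replicate inhibition score of at least 50 and every replicate individually at or above 50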;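 also: 0% = plate neutral controls and 100% = maraviroc near 300 nM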
# PAX8 inh HTS = lowers PAX8-driven luciferase in RMG-I cells. inhibition, % at 12.6 µM. AID 652154. RMG-I TPO-luciferase reporter, SteadyGlo, 24 h. 1.2% of 360,000 active;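 active = mean replicate inhibition at least 60% with every replicate also reaching 60%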;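 also: luciferase light reporting Pax8 driven TPO promoter activity; plate controls were median of neutral control wells for no effect and mitoxantrone controls for full effect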
# AF4-AF9 inh = inhibitors of human MLL-AF4/AF9 interaction; AlphaScreen, biotin-AF4 peptide binding to FLAG-AF9; 0.47% of 350,000 active; P42568; inhibition, % at 10 µM;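 active = every replicate reaching a set inhibition limit, whatever the replicate mean, cut at about 25% in these data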;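 also: 0% = plate neutral control median and 100% = total signal loss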
# Target sequence (P42568 whole entry, looked up): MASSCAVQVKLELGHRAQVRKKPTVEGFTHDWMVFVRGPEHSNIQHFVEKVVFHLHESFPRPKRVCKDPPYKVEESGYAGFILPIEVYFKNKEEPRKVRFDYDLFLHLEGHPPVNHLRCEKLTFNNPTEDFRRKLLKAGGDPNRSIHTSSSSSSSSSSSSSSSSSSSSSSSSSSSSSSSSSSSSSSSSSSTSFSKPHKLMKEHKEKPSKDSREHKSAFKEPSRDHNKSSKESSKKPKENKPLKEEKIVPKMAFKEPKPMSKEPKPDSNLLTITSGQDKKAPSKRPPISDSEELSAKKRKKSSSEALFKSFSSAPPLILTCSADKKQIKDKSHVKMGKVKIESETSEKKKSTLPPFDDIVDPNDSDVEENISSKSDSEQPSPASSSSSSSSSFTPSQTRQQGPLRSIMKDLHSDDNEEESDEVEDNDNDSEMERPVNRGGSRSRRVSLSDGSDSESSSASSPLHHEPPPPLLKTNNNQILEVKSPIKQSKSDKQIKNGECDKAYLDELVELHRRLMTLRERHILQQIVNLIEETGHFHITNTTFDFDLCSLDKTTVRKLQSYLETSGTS
# FN deposit inh = fibronectin deposition inhibition | AH1F fibroblasts, Alexa488-fibronectin deposition fluorescence, overnight | inhibition, % at 12.6 µM | AID 743247 | 0.086% of 350,000 active;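 active = mean inhibition across replicates of 30% or more, regardless of how many single replicates reach that level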;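 also: positive control wells lacked labelled fibronectin entirely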
#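 Assay system: AH1F fibroblasts assembling fluorescent fibronectin matrix; Amount: 10000 AH1F cells per well; Buffer or medium: DMEM, 2% serum; Probe or stimulus: Alexa488-fibronectin, 24 nM final in well; Doses: single compound dose, delivered by pin transfer; Incubation: 1 h adhesion, overnight exposure; Measured by: fluorescence 485/525 nm; Read-out: fibronectin deposition inhibition.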
# Glyco luc inh = blocks N-linked glycosylation in D54 reporter cells; D54 ERlucT glycosylation luciferase reporter, 24 h; percent of 100 nM tunicamycin response; reporter increase, % at 12.5 µM; 0.23% of 360,000 active; AID 588692;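 active = mean luciferase reporter signal, scaled so untreated is 0 and the glycosylation-blocking control 100, at or above a set limit in every replicate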;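 also: luciferase carries N-glycosylation sites so blocking glycosylation raises the light; 0% = median of neutral control wells and 100% = median of 100 nM tunicamycin wells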
# EWS-Fli inh = inhibitors of EWS/Fli oncoprotein transcriptional activity; inhibition, % at 12.6 µM; 0.67% of 350,000 active; A673 NR0B1-luciferase reporter, viability-normalised;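 active = mean inhibition of at least 50% after viability correction, with every replicate also passing that limit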;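 also: firefly luciferase signal divided by Alamar Blue viability fluorescence both relative to DMSO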
# The depositor's hits bear a star; x = not tested or not shown; [ ] = dose if it differs, or a comment. Most compounds without a hit are left out; they make up all but 2.5% or so of the library.
SMILES,Env fusion inh,PAX8 inh HTS,AF4-AF9 inh,FN deposit inh,Glyco luc inh,EWS-Fli inh
COc1cc(C2CC(=O)c3c([nH]c(C(=O)OCCOC(C)C)c3C)C2)cc(OC)c1OC (stereo not given),55.1*,35.6,-1.2,3.3,-6.3,23.7
Cc1noc(C)c1S(=O)(=O)Nc1ccc2c(c1)C(=O)N([C@@H](C)CO)C[C@@H](C)[C@H](CN(C)Cc1ccc(C(F)(F)F)cc1)OCCCC[C@H](C)O2,26.6[16.7 µM],64.2*,-0.5,x,x,x
CCN1c2ccccc2-c2nc3ccccc3n2C1c1ccco1 (stereo not given),55.4*,x,x,-2.2,-2.3,x
Cc1cc(NC(=O)CCC(=O)N(Cc2ccco2)C2(C(=O)NC3CCCC3)CCC(C)CC2)no1 (stereo not given),7.2,6.3,2.7,-2.8,-3.1,7.6
CN1CCN(C(c2ccc(F)cc2)c2ccc3cccnc3c2O)CC1 (stereo not given),x,x,x,x,-0.3,x
N#Cc1ccc(-c2ccc3c(c2)[C@@H]2[C@@H](CCN2C(=O)C2CCC2)[C@@H](CO)N3)cc1,x,x,2.1,2.6,x,2.4
O=C(C[C@H]1C=C[C@H](NC(=O)c2cccnc2)[C@@H](CO)O1)NCc1ccc(Cl)c(Cl)c1,-0.4[16.7 µM],6.1,-2.5,4.6,x,4.2
CC1C=NC(S(=O)(=O)N2CC[C@@H]3[C@@H](CO)N(C)c4ccc(-c5ccccc5)cc4[C@@H]32)=N1 (stereo not given in full),x,4.3,7.7,6.6,x,-0.7
Cc1cccc(-c2ccc(C3[C@@H]4CN(Cc5ccccc5F)C[C@H]3N4)cc2)c1 (stereo not given in full),x,5.7,8.7,-0.3,x,-13.6
CC(C)CC(=O)N1CC=CC[C@@H](c2ccc(Cl)cc2)N(Cc2ccc(Cl)cc2)C(=O)[C@@H]1Cc1ccccc1,75.6*,-0.8,-3.3,10.6,-8.4,15.8
CN(CC(=O)Nc1ccc(OC(F)(F)F)cc1)C(=O)Cc1c(Cl)cccc1Cl,9.7,19.1,1.8,3.7,-1.8,3.3
COc1ccc(/C=C/c2nc3ccccc3n2C)cc1,43.2,88.2*,9.3,4.5,-21.3,80.7*
CC(/C=C1\SC(=S)N(CCC(=O)Nc2ccc(O)cc2)C1=O)=C\c1ccccc1,6.6,73.7*,-0.5,-3.0,-2.4,2.8
C[C@@H]1CN([C@@H](C)CO)C(=O)Cc2cc(NC(=O)Nc3ccc(C(F)(F)F)cc3)ccc2O[C@@H]1CN(C)S(=O)(=O)c1ccc(Cl)cc1,28.1,95.8*,5.1,-9.0,-6.6,18.2
CCOc1cccc(C(=O)Nc2ccc(N(CC)CC)cc2)c1,-89.3,x,x,30.3*,6.6,x
CN[C@H]1C[C@H]2c3[nH]c4ccc(-c5cccc(C)c5)cc4c3CCN2C[C@H]1[C@H](C)O,x,23.4,39.6*,-3.9,-1.8,14.7
CCCC(=O)Nc1ccc2c(c1)OC[C@H](C)N(Cc1ccncc1)C[C@H](C)[C@@H](OC)CN(C)C2=O,x,x,-1.7,-14.9,x,8.2
COc1ccccc1CN1C[C@@H]2N[C@H](C1)C2c1ccc(-c2ccccc2)cc1 (stereo not given in full),x,11.9,14.6,-11.1,x,-0.6
C[C@H](CO)N1C[C@H](C)[C@H](CN(C)Cc2ccccc2)Oc2c(NC(=O)C3CCOCC3)cccc2C1=O,16.7[16.7 µM],-10.8,-0.3,x,x,-0.3
O=C(Cn1cc(C(=O)c2cccs2)c2ccccc21)NCc1ccc2c(c1)OCO2,56.5*,12.7,-10.6,9.5,0.0,3.0
Cc1noc(C)c1NC(=O)N(C)C[C@H]1Oc2ccc(NS(=O)(=O)c3ccc(F)cc3)cc2CC(=O)N([C@H](C)CO)C[C@H]1C,4.2[16.7 µM],x,0.8,x,x,-6.3
O=C(C[C@@H]1C[C@H]2c3cc(NC(=O)Nc4ccc(C(F)(F)F)cc4)ccc3O[C@H]2[C@@H](CO)O1)NCc1ccc(Cl)cc1,1.9[16.7 µM],9.1,-0.9,x,x,8.7
CO[C@H]1CN(C)C(=O)c2ccc(NC(=O)C3CC3)cc2OC[C@@H](C)N(CCC(F)(F)F)C[C@@H]1C,x,-5.8,0.3,-23.9,x,5.0
C[C@H](CO)N1C[C@H](C)[C@H](CN(C)Cc2ccccc2)OCCCC[C@H](C)Oc2ccc(NC(=O)Nc3ccc(C(F)(F)F)cc3)cc2C1=O,65.5*[16.7 µM],115.3*,-0.1,2.6,x,-2.5
O=C(c1oc2ccccc2c1CSCc1ccccc1)N1CCN(c2ncccn2)CC1,55.6*,x,x,x,-1.9,x
SMILES,Env fusion inh,PAX8 inh HTS,AF4-AF9 inh,FN deposit inh,Glyco luc inh,EWS-Fli inh
C[C@@H]1CN([C@H](C)CO)C(=O)c2cc(NC(=O)Nc3ccc(C(F)(F)F)cc3)ccc2O[C@@H](C)CCCCO[C@@H]1CN(C)Cc1ccncc1,13.6[16.7 µM],93.2*,-0.9,x,x,-90.4
CN(C[C@@H]1N[C@H](CO)[C@H]1c1ccc(C2=CCCC2)cc1)C(=O)c1ccncc1,x,-31.5,x,-1.5,x,13.1
Cc1ccc(S(=O)(=O)CCC(=O)OCC(=O)NC(=O)c2ccccc2)cc1,-32.5,-27.8,0.6,-2.2,0.5,-0.3
CCC(=O)N1C[C@@H](C)[C@@H](OC)CN(C)C(=O)c2cc(NC(=O)NC3CCCC3)ccc2OC[C@@H]1C,x,x,x,-4.0,x,x
COc1ccc2c3c(n(C)c2c1)[C@H](CO)N(Cc1ccccc1F)CC31CCN(CC2CC2)CC1,x,-16.6,40.0*,x,x,-4.8
CO[C@H]1CN(C)C(=O)c2cc(NC(C)=O)ccc2OC[C@@H](C)N(Cc2cncnc2)C[C@H]1C,9.7[16.7 µM],x,-2.8,-4.9,x,-1.0
Cc1ccc2nsnc2c1NC(=O)Cc1ccc(Cl)cc1,-10.0,7.1,0.3,17.3,0.3,-16.4
CCS(=O)(=O)N[C@H]1CC[C@@H](CC(=O)NCc2ccc(Cl)cc2)O[C@@H]1CO,69.9*[16.7 µM],15.4,-1.1,x,x,0.3
C[C@@H]1CN([C@H](C)CO)C(=O)c2cc(NC(=O)CCCCCC(=O)Nc3ccccc3N)ccc2O[C@@H](C)CCCCO[C@H]1CN(C)Cc1ccc(Cl)c(Cl)c1,x,80.4*,-1.3,-9.8,x,-19.6
C=CCOc1cccc(C(=O)/C=C2/C(=O)Nc3ccccc32)c1,-62.3,0.0,2.5,15.4,20.2,54.3*
OC[C@@H]1[C@@H](c2ccccc2)C2(CN(CC3CC3)C2)N1Cc1cncnc1,x,x,0.7,13.2,x,2.1
O=C(NC(=S)N1CCN(Cc2ccc3c(c2)OCO3)CC1)c1cccc(Br)c1,x,75.7*,4.8,-8.7,-0.1,16.7
COc1cc(C(=O)NCC(c2cccs2)N2CCOCC2)ccc1OCc1ccc(Cl)cc1 (stereo not given),34.5,98.9*,0.1,17.6,-4.0,12.5

# Screening data deposited in PubChem by Broad Institute.
